Data: ChEMBL document CHEMBL4007420, “Structural Optimization and Pharmacological Evaluation of Inhibitors Targeting Dual-Specificity Tyrosine Phosphorylation-Regulated Kinases (DYRK) and CDC-like kinases (CLK) in Glioblastoma” (J Med Chem, 2017)
Active and inactive are the calls of the source. The calls are words filed in the database; no cut-off is given here.

Key:
[1] = Cytotoxicity against patient-derived JK2 cells assessed as reduction in cell viability after 3 days by Alamar blue assay; assay type: functional, cell-based; details: Homo sapiens, JK2, 72 h
Method in brief: (§1)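 The patient-derived glioblastoma lines were grown as stem cells under defined conditions to keep the phenotype and genotype of the resected tumours. Viability after treatment was read with Alamar blue.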

Homo sapiens = organism: Homo sapiens; assay: Inhibition of tubulin (unknown origin) polymerization
[2] = Antimigratory activity in patient-derived RN1 cells assessed as velocity of migration at 10 uM measured up to 20 hrs by wound scratch assay (reference value: 937 to 1174 micrometer/hr); assay type: functional, Homo sapiens
Method in brief: (§2)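 Wound-healing migration assay: cell movement across the wound is measured as velocity (µm/h). Compounds were tested at 0, 1.0, 5.0 and 10.0 µM. Values are mean ± SEM of 3 independent experiments.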

[3] = target: Dual specificity tyrosine-phosphorylation-regulated kinase 1A (Homo sapiens, UniProt Q13627); assay: Binding affinity to DYRK1A in human U251 […] preincubated for 1 hr followed by incubation at 54 degreeC for 3 mins by isothermal dose-response fingerprint assay
Method in brief: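 Isothermal dose-response fingerprint: intact U251 cells were treated for 1 h across 0–20 µM, then heated at 54 °C. The soluble fraction was extracted with aqueous buffer and DYRK1A was detected by Western blot. Results are mean ± SEM of 2 independent experiments.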

U-251 [4] = assay: Cytotoxicity against human U251 cells assessed as reduction in cell viability after 3 days by Alamar blue assay; assay type: functional, cell-based; details: U-251, 72 h
[5] = target: Dual specificity tyrosine-phosphorylation-regulated kinase 1B (Homo sapiens, UniProt Q9Y463); assay: Stabilization of DYRK1B in human U251 cell lysate at 10 uM preincubated for 1 hr followed by incubation at 40 to 70 degreeC for 3 mins by cellular thermal shift assay
[6] = target: T1, Dual specificity tyrosine-phosphorylation-regulated kinase 2 (Homo sapiens) (UniProt Q92630); assay: Stabilization of DYRK2 in human U251 cell lysate at 10 uM preincubated for 1 hr followed by incubation at 40 to 70 degreeC for 3 mins by cellular thermal shift assay
T1 sequence (whole entry): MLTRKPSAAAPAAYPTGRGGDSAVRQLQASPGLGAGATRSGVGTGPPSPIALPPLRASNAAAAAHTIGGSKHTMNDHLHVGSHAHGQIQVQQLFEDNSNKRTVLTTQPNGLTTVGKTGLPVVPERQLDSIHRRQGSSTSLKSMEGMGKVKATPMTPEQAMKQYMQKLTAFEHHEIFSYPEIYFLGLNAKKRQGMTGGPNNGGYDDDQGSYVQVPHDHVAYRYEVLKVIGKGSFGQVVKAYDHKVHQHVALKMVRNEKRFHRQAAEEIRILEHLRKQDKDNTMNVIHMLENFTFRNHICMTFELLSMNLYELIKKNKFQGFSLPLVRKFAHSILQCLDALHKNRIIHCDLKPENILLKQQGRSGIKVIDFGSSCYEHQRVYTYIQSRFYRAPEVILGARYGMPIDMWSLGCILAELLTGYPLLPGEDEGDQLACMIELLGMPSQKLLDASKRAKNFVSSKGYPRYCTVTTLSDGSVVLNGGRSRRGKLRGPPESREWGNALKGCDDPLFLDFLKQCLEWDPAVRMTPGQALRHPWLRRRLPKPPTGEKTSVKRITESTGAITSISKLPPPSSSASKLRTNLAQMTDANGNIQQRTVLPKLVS

U-251 [7] = assay: Antimigratory activity in human U251 cells at 5 uM measured up to 20 hrs by wound scratch assay; assay type: functional; details: U-251, 20 h; method in brief: as §2
A 172 [8] = assay: Antiinvasive activity in human A172 cells assessed as velocity of invasion at 5 uM measured up to 20 hrs by matrigel assay (reference value: 2659 to 3047 micrometer/hr); assay type: functional
A 172 [9] = assay: Antiinvasive activity in human A172 cells assessed as velocity of invasion at 10 uM measured up to 20 hrs by matrigel assay (reference value: 2659 to 3047 micrometer/hr); assay type: functional
U-251 [10] = assay: Antiinvasive activity in human U251 cells assessed as velocity of invasion at 10 uM measured up to 20 hrs by matrigel assay (reference value: 1151 to 1710 micrometer/hr); assay type: functional
U-251 [11] = assay: Antiinvasive activity in human U251 cells assessed as velocity of invasion at 5 uM measured up to 20 hrs by matrigel assay (reference value: 1151 to 1710 micrometer/hr); assay type: functional
[12] = Antimigratory activity in patient-derived RN1 cells assessed as velocity of migration at 1 uM measured up to 20 hrs by wound scratch assay (reference value: 937 to 1174 micrometer/hr); assay type: functional, Homo sapiens; method in brief: as §2
A 172 [13] = assay: Antiinvasive activity in human A172 cells assessed as velocity of invasion at 1 uM measured up to 20 hrs by matrigel assay (reference value: 2659 to 3047 micrometer/hr); assay type: functional
[14] = Cytotoxicity against patient-derived SJH1 cells assessed as reduction in cell viability after 3 days by Alamar blue assay; assay type: functional, cell-based; details: Homo sapiens, SJH1, 72 h; method in brief: as §1
U-251 [15] = assay: Antiinvasive activity in human U251 cells measured up to 20 hrs by matrigel assay; assay type: functional, cell-based

Sequence of Dual specificity tyrosine-phosphorylation-regulated kinase 1B (Q9Y463 whole entry, looked up): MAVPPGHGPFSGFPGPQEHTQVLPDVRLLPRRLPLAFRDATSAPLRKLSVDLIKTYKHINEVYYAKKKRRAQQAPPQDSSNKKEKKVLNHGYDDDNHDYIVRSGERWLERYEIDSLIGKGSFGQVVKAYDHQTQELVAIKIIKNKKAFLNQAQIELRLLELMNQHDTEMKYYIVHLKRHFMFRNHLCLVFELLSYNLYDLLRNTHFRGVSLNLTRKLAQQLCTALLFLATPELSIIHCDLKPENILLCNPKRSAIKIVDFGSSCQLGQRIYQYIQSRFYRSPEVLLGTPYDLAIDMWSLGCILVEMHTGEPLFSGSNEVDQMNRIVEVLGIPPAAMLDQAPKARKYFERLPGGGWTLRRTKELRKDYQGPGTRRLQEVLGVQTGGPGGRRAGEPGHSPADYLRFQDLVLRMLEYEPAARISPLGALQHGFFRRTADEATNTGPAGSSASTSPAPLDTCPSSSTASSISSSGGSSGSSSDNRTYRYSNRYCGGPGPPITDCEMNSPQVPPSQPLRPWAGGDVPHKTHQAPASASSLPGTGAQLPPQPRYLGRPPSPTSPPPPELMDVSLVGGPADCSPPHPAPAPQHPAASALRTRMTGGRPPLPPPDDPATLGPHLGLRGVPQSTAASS

For `Nc1ccc(-c2cnc3[nH]cc(-c4ccc(O)cc4)c3c2)cc1`, the EC50 [1] was 8 µM, the inhibition (Homo sapiens) was “inactive” and the Activity [2] was 208 um/hr. The IC50 [3] was 711 nM, the EC50 (U-251 [4]) was 1.6 to 4.6 µM and the Activity [5] was “Active”. For the same compound, the Activity [6] was “Active”, the inhibition at 5 µM (U-251 [7]) was over 75% and the Activity (A 172 [8]) was 1538 um/hr. The Activity (A 172 [9]) was 714 um/hr, the Activity (U-251 [10]) was -149 um/hr and the Activity (U-251 [11]) was 234 um/hr. It also gave an Activity [12] of 355 um/hr, an Activity (A 172 [13]) of 2675 um/hr and an EC50 [14] of 3.2 µM. For the same compound, the inhibition (U-251 [15]) was “Dose-dependent effect”.
